Results from different studies.
Lines come from different studies, so protocols differ.
Read-out: enzyme activity
Mode: inhibitor
SRC: Proto-oncogene tyrosine-protein kinase Src (SRC, Homo sapiens, UniProt P12931)
SRC T341M: Proto-oncogene tyrosine-protein kinase Src (SRC, Homo sapiens, UniProt P12931, T341M)

`CC(C)(O)[C@H]1CC[C@H](Nc2ccc3ncc(-c4cccc(C(F)(F)F)c4)n3n2)CC1` gave a remaining activity of 27.9% (SRC; 1 µM).
`Cc1cnc(NC2CCOCC2)nc1-n1cnc(C(=O)NC(CN)c2cc(F)cc(Cl)c2)c1` (stereo not drawn) has a remaining activity of 103% (SRC T341M; radiometric; 1 µM).
`O=c1cc(-c2cccc3c2Sc2ccccc2S3)oc(N2CCOCC2)c1` gave a remaining activity of 106% (SRC; 0.5 µM).
`Nc1nc(Nc2ccccc2)sc1C(=O)c1c(F)cccc1F` has a remaining activity of 47% (SRC; 10 µM).
With `FC(F)c1nc2ccccc2n1-c1nc(N2CCOCC2)nc(N2CCOCC2)n1` the remaining activity was 104% (SRC; 10 µM).
`O=C(Nc1cnn(-c2csc(C(=O)NC3COC3)c2)c1)Nc1ccccc1Cl` gave a remaining activity of 91.1% (SRC; 5 µM).
`COc1cc(Nc2cnc(C#N)c(O[C@H](C)CN(C)C)n2)ncc1-c1cnn(C)c1` gave a remaining activity of 81% (SRC; radiometric; 1 µM).
With `Cc1[nH]c(/C=C2\C(=O)Nc3ccc(F)cc32)c(C)c1C(=O)N[C@H]1CCN(C(=O)N(C)C)C1` the remaining activity was 109% (SRC; 0.1 µM).
For `CCCOc1ccc(OC)c(F)c1C(=O)c1ccc(C(=O)N[C@@H]2CNC[C@H]2NC(=O)c2ccc3[nH]ncc3c2)cc1`, the remaining activity was 53% (SRC T341M; 10 µM).
For `CC(C)(C)c1nc(-c2cccc(NS(=O)(=O)c3c(F)cccc3F)c2F)c(-c2ccnc(N)n2)s1`, the remaining activity was 68% (SRC; radiometric; 1 µM).
`Cc1ccc(NC(=O)c2ccc(C)c(C(F)(F)F)c2)cc1C#Cc1nn(C2CCC(O)CC2)c2ncnc(N)c12` (stereo not drawn) gave a remaining activity of 0% (SRC; 10 µM).
`CCN(CC)c1ccc(C2=NNC(=O)CC2C)cc1[N+](=O)[O-]` (stereo not drawn) has a remaining activity of 94% (SRC; 10 µM).
